Measurements taken from ChEMBL document CHEMBL1123658, “1-(2-pyridinyl)piperazine derivatives with antianaphylactic, antibronchospastic, and mast cell stabilizing activities” (J Med Chem, 1987).

Columns and labels:
Rattus norvegicus [1] = experiment: Rat PCA Test(50% inhibition of spot areas)in the female albino rats after ip administration in 10% aqueous acacia gum; Value ranges from (6-147).; conditions: read-out: ID50 (the source's name)
[2] = In vivo toxic effect was determined in mouse after intraperitoneal administration with 10% aqueous acacia gum; value ranges from 0.27-0.43; assay type: toxicity, organism-based; conditions: ip
Outline: (§1)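 Female albino mice (20-30 g), 10 animals per dose, dosed intraperitoneally with compound in solution or suspension; compounds tested as salts unless noted. Mortality was recorded over 7 days.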

[3] = In vivo toxic effect was determined in mouse after intraperitoneal administration with 10% aqueous acacia gum; value ranges from 0.39-0.76; assay type: toxicity, organism-based; conditions: ip
Outline: as §1

Cavia porcellus [4] = experiment: Antibronchospatic activity determined by histamine stimulated bronchospasm inhibition in guinea pigs after(i.v.) administration; assay type: functional, Bronchiole
Outline: (§2)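 Guinea pigs, Konzett–Rössler preparation. Bronchospasm was induced with histamine. Compound was given iv (1 mL/kg) 1 min before the agonist, dissolved in saline or saline with slight excess HCl or CH3SO3H (pH 3.5–4). Three doses were tested in duplicate, chosen to give 20–90% inhibition. ID75 was read graphically from log dose–response curves.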

Rattus norvegicus [5] = experiment: Rat PCA Test(50% inhibition of spot areas)in the female albino rats after ip administration in 10% aqueous acacia gum; assay type: functional; conditions: read-out: ID50 (the source's name)
Outline: (§3)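 Antiserum came from female rats given 1% egg albumin in 0.9% NaCl intramuscularly plus Haemophilus pertussis vaccine (2 × 10^10 organisms) intraperitoneally, and was collected 12 days later. Recipient rats (200-250 g) got it intradermally at a ventral site. After 24 h, groups of 10 received vehicle or compound ip. At 30 min they were challenged iv with 0.3% egg albumin plus 1% Evans blue. Blued skin areas were measured 30 min later.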

[6] = In vivo toxic effect was determined in mouse after intraperitoneal administration with 10% aqueous acacia gum; value ranges from (0.47-0.85); assay type: toxicity, organism-based; conditions: ip
Outline: as §1

Cavia porcellus [7] = experiment: Antibronchospatic activity was determined by inhibition of histamine stimulated bronchospasm in guinea pigs after (iv) administration; assay type: functional, Bronchiole
Outline: as §2

Rattus norvegicus [8] = experiment: Rat PCA Test(50% inhibition of spot areas)in the female albino rats after ip administration in 10% aqueous acacia gum; Value ranges from(26-134); assay type: functional; conditions: read-out: ID50 (the source's name)
Outline: as §3

[9] = In vivo toxic effect was determined in mouse after intraperitoneal administration with 10% aqueous acacia gum; value ranges from 0.39-0.70; assay type: toxicity, organism-based; conditions: ip
Outline: as §1

[10] = In vivo toxic effect was determined in mouse after intraperitoneal administration with 10% aqueous acacia gum; value ranges from 0.48-0.77; assay type: toxicity, organism-based; conditions: ip
Outline: as §1

Rattus norvegicus [11] = experiment: Rat PCA Test(50% inhibition of spot areas)in the female albino rats after (ip) administration in 10% aqueous acacia gum; value ranges from 45-69; assay type: functional; conditions: read-out: ID50 (the source's name)
Outline: (§4)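 Female albino rats (200–250 g) received intradermal ventral injections of rat anti-egg-albumin antiserum; donors were raised with egg albumin im plus H. pertussis ip, and serum was taken at 12 days. 24 h later, compound was given ip in 10% acacia gum (10 mL/kg), 10 rats/group. Challenge 30 min later was iv 0.3% egg albumin plus 1% Evans blue. Blued areas were measured 30 min after challenge.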

Rattus norvegicus [12] = experiment: Rat PCA Test(50% inhibition of spot areas)in the female albino rats after oral administration in 10% aqueous acacia gum; value ranges from 80-141; assay type: functional; conditions: read-out: ID50 (the source's name)
Outline: (§5)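 Female rats (200-250 g) were passively sensitized by ventral intradermal anti-egg-albumin antiserum. This was raised in rats by intramuscular 1% egg albumin plus ip H. pertussis vaccine, with serum taken at 12 days. After 24 h, groups of 10 were dosed orally with compound or vehicle (10 mL/kg). At 60 min, iv challenge used 0.3% egg albumin with 1% Evans blue. Blued areas were measured after 30 min.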

[13] = In vivo toxic effect was determined in mouse after oral administration with 10% aqueous acacia gum; value ranges from 1.23-1.71; assay type: toxicity, organism-based
Outline: (§6)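 Female albino mice, 20-30 g. Compound given orally as solution or suspension in 10% aqueous acacia gum, 10 animals per dose. Deaths recorded over 7 days.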

[14] = In vivo toxic effect was determined in mouse after oral administration with 10% aqueous acacia gum; value ranges from 3.08-6.27; assay type: toxicity, organism-based
Outline: as §6

Rattus norvegicus [15] = experiment: Rat PCA Test(50% inhibition of spot areas)in the female albino rats after (ip) administration in 10% aqueous acacia gum; value ranges from 145-288; assay type: functional; conditions: read-out: ID50 (the source's name)
Outline: as §4

[16] = In vivo toxicity in mouse after oral administration with 10% aqueous acacia gum; assay type: organism-based
Outline: as §6

Rattus norvegicus [17] = experiment: Rat PCA Test(50% inhibition of spot areas)in the female albino rats after (ip) administration in 10% aqueous acacia gum; assay type: functional; conditions: read-out: ID50 (the source's name)
Outline: as §4

Rattus norvegicus [18] = experiment: Rat PCA Test(50% inhibition of spot areas)in the female albino rats after (ip) administration in 10% aqueous acacia gum; value ranges from 57-142; assay type: functional; conditions: read-out: ID50 (the source's name)
Outline: as §4

Rattus norvegicus [19] = experiment: Inhibition of mast cell degranulation was assessed in female albino rats at a dose of 45 umol/kg iv; assay type: functional
Rattus norvegicus [20] = experiment: Rat PCA Test(50% inhibition of spot areas)in the female albino rats after oral administration in 10% aqueous acacia gum; value ranges from 110-212; assay type: functional; conditions: read-out: ID50 (the source's name)
Outline: as §5

Rattus norvegicus [21] = experiment: Inhibition of mast cell degranulation was assessed in female albino rats at a dose of 65 umol/kg iv; assay type: functional
[22] = In vivo toxic effect was determined in mouse after intraperitoneal administration with 10% aqueous acacia gum; value ranges from 1.82-3.42; assay type: toxicity, organism-based; conditions: ip
Outline: as §1

Rattus norvegicus [23] = experiment: Rat PCA Test(50% inhibition of spot areas)in the female albino rats after oral administration in 10% aqueous acacia gum; value ranges from 184-369; assay type: functional; conditions: read-out: ID50 (the source's name)
Outline: as §5

Rattus norvegicus [24] = experiment: Rat PCA Test(50% inhibition of spot areas)in the female albino rats after (ip) administration in 10% aqueous acacia gum; value ranges from 99-415; assay type: functional; conditions: read-out: ID50 (the source's name)
Outline: as §3

[25] = In vivo toxic effect was determined in mouse after oral administration with 10% aqueous acacia gum; value ranges from 0.41-0.93; assay type: toxicity, organism-based
[26] = In vivo toxic effect was determined in mouse after intraperitoneal administration with 10% aqueous acacia gum; value ranges from 0.28-0.52; assay type: toxicity, organism-based; conditions: ip
Outline: as §1

Rattus norvegicus [27] = experiment: Inhibition of mast cell degranulation was assessed in female albino rats at a dose of 50 umol/kg iv; assay type: functional
[28] = In vivo toxic effect was determined in mouse after oral administration with 10% aqueous acacia gum; value ranges from 4.50-5.90; assay type: toxicity, organism-based
Outline: as §6

Rattus norvegicus [29] = experiment: Rat PCA Test(50% inhibition of spot areas)in the female albino rats after (ip) administration in 10% aqueous acacia gum; value ranges from 128-203; assay type: functional; conditions: read-out: ID50 (the source's name)
Outline: as §4

Rattus norvegicus [30] = experiment: Rat PCA Test(50% inhibition of spot areas)in the female albino rats after oral administration in 10% aqueous acacia gum; value ranges from 161-222; assay type: functional; conditions: read-out: ID50 (the source's name)
Outline: as §5

Mus musculus = experiment: In vivo toxic effect was determined in mouse after intraperitoneal administration with 10% aqueous acacia gum; NA means poorly absorbed; assay type: toxicity, organism-based; conditions: ip
Outline: as §1

SMILES: Cc1c(C)c([N+](=O)[O-])c(C)c(C)c1C(=O)NCCN1CCN(c2ccccn2)CC1.Cl.Cl
- ED50 (Rattus norvegicus [1]): 30 µmol/kg
- LD50 [2]: 320 µmol/kg

SMILES: Cc1cc(N)cc(C)c1C(=O)NCCN1CCN(c2ccccn2)CC1.Cl
- LD50 [3]: 550 µmol/kg
- ID75 (Cavia porcellus [4]): 5.27 µM/kg
- ED50 (Rattus norvegicus [5]): > 167 µmol/kg

SMILES: CCCCOc1cc(C(=O)NCCN2CCN(c3ccccn3)CC2)c2ccccc2n1.Cl.Cl
- LD50 [6]: 540 µmol/kg
- ED50 (Rattus norvegicus [5]): > 175 µmol/kg
- ID75 (Cavia porcellus [7]): 8.15 µM/kg

SMILES: Cc1cc([N+](=O)[O-])cc(C)c1C(=O)NCCN1CCN(c2ccccn2)CC1.Cl.Cl
- ID75 (Cavia porcellus [4]): 4.6 µM/kg
- ED50 (Rattus norvegicus [8]): 78 µmol/kg
- LD50 [9]: 530 µmol/kg

SMILES: COc1cccc(N2CCN(CCC(=O)Nc3ccc(N)cc3)CC2)n1.Cl.Cl
- ID75 (Cavia porcellus [4]): 0.4 µM/kg
- LD50 [10]: 530 µmol/kg
- ED50 (Rattus norvegicus [11]): 56 µmol/kg
- ED50 (Rattus norvegicus [12]): 106 µmol/kg
- LD50 [13]: 1600 µmol/kg

SMILES: COc1cccc(N2CCN(CCC(=O)Nc3ccc([N+](=O)[O-])cc3)CC2)n1.Cl
- ID75 (Cavia porcellus [4]): 0.16 µM/kg
- LD50 [14]: 4390 µmol/kg
- ED50 (Rattus norvegicus [15]): 204 µmol/kg

SMILES: COc1cccc(N2CCN(CCC(=O)Nc3ccccc3[N+](=O)[O-])CC2)n1.Cl
- ID75 (Cavia porcellus [4]): 0.52 µM/kg
- LD50 [16]: > 7100 µmol/kg
- ED50 (Rattus norvegicus [17]): > 237 µmol/kg

SMILES: CC(=O)Nc1ccc(NC(=O)CCN2CCN(c3ccccn3)CC2)cc1.Cl.Cl
- ED50 (Rattus norvegicus [18]): 90 µmol/kg
- ID75 (Cavia porcellus [4]): 0.97 µM/kg
- inhibition in vivo at 45 µmol/kg (Rattus norvegicus [19]): 29%
- LD50 [16]: > 6810 µmol/kg
- ED50 (Rattus norvegicus [20]): 153 µmol/kg

SMILES: Cl.Cl.NC(=O)CCN1CCN(c2ccccn2)CC1
- ID75 (Cavia porcellus [4]): 2.47 µM/kg
- inhibition in vivo at 65 µmol/kg (Rattus norvegicus [21]): 23%
- LD50 [22]: 2440 µmol/kg
- ED50 (Rattus norvegicus [23]): 260 µmol/kg
- ED50 (Rattus norvegicus [24]): 203 µmol/kg

SMILES: Cl.Cl.N#Cc1ccc(NC(=O)CCN2CCN(c3ccccn3)CC2)cc1
- ID75 (Cavia porcellus [4]): 0.64 µM/kg
- ED50 (Rattus norvegicus [17]): > 39 µmol/kg
- LD50 [25]: 620 µmol/kg
- LD50 [26]: 390 µmol/kg

SMILES: Cl.Cl.O=C(CCN1CCN(c2ccccn2)CC1)Nc1ccc(O)cc1
- inhibition in vivo at 50 µmol/kg (Rattus norvegicus [27]): 64%
- ID75 (Cavia porcellus [4]): 0.49 µM/kg
- LD50 [28]: 5200 µmol/kg
- ED50 (Rattus norvegicus [29]): 161 µmol/kg
- ED50 (Rattus norvegicus [30]): 189 µmol/kg
- LD50 (Mus musculus): Not Active
